Values after ≈ are worked out from the molar mass of the structure shown.
Key:
L1210 = assay: The compound was tested for its antitumor activity against L1210 cells; assay type: functional; conditions: Mus musculus, read-out: ID50 (the source's name)
Mus musculus [1] = assay: At 12.5 mg/kg dose CDF1 mice were injected ip on (1,5,9) days after tumor transplantation to evaluate mean survival time; assay type: functional; conditions: route intraperitoneal
Outline: (§1)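 CDF1 mice were inoculated ip with 10^6 murine leukemia cells on day 0. Drug was given ip starting 24 h later, on the day schedule listed in each line. Mice were checked daily for toxicity and survival, and day of death was recorded over a 60-day study. The result is reported as mean survival time of treated mice divided by that of controls, ×100.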

Mus musculus [2] = assay: At 25 mg/kg dose CDF1 mice were injected ip on (1,5) days after tumor transplantation to evaluate mean survival time; assay type: functional; conditions: route intraperitoneal; outline: as §1
Mus musculus [3] = assay: At 50 mg/kg dose CDF1 mice were injected ip on (1,5) days after tumor transplantation to evaluate mean survival time; assay type: functional; conditions: route intraperitoneal; outline: as §1
Mus musculus [4] = assay: At 50 mg/kg dose CDF1 mice were injected ip on (1,5,9) days after tumor transplantation to evaluate mean survival time; assay type: functional; conditions: route intraperitoneal; outline: as §1
Mus musculus [5] = assay: At 25 mg/kg dose CDF1 mice were injected ip on (1,5,9) days after tumor transplantation to evaluate mean survival time; assay type: functional; conditions: route intraperitoneal; outline: as §1
Mus musculus [6] = assay: At 6.25 mg/kg dose CDF1 mice were injected ip on (1,5,9) days after tumor transplantation to evaluate mean survival time; assay type: functional; conditions: route intraperitoneal; outline: as §1
Homo sapiens [7] = organism: Homo sapiens; assay: Inhibition of cellular growth was evaluated in vitro against human colon carcinoma subline resistant to DOXO (LOVO/DOXO).; assay type: functional, organism-based
Outline: (§2)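 LOVO and LOVO/DOXO cells were grown at 37 °C under 5% CO2 in Ham's F12 with 20% fetal calf serum. They were plated at 2.5 × 10³ cells/dish and exposed continuously to drug for 144 h. Growth inhibition was read by MTT assay, and the ID50 (drug concentration giving 50% inhibition of growth versus control) was derived.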

Homo sapiens [8] = organism: Homo sapiens; assay: Inhibition of cellular growth was evaluated in vitro against human colon carcinoma LOVO; assay type: functional; outline: as §2
Mus musculus [9] = assay: At 12.5 mg/kg dose CDF1 mice were injected ip on (1) days after tumor transplantation to evaluate mean survival time; assay type: functional; conditions: route intraperitoneal; outline: as §1
Mus musculus [10] = assay: At 25 mg/kg dose CDF1 mice were injected ip on (1) days after tumor transplantation to evaluate mean survival time; assay type: functional; conditions: route intraperitoneal; outline: as §1
Mus musculus [11] = assay: At 50 mg/kg dose CDF1 mice were injected ip on 1 day after tumor transplantation to evaluate mean survival time; assay type: functional; conditions: route intraperitoneal; outline: as §1
Mus musculus [12] = assay: At 5 mg/kg dose CDF1 mice were injected ip on (1,5) days after tumor transplantation to evaluate mean survival time; assay type: functional; conditions: route intraperitoneal; outline: as §1
Homo sapiens [13] = organism: Homo sapiens; assay: Inhibition of cellular growth was evaluated in vitro against human colon carcinoma LOVO.; assay type: functional, organism-based; outline: as §2

SMILES	IC50 (L1210) [µg/mL]	T/C (Mus musculus [1]) [%]	T/C (Mus musculus [4]) [%]	T/C (Mus musculus [5]) [%]	IC50 (Homo sapiens [7]) [µg/mL]	further results
CN(C)CCNc1ccc(NCCCCN)c2c1C(=O)c1ccccc1C2=O	0.0045 (≈ 0.0118 µM)	113	–	–	–	T/C (Mus musculus [2]): 111%; T/C (Mus musculus [3]): 64%
CN(C)CCNc1ccc(NCCNCCO)c2c1C(=O)c1ccccc1C2=O	0.0038 (≈ 0.00958 µM)	–	145	148	–	–
CN(C)CCNc1ccc(NCCNCCO)c2c1C(=O)c1c(O)ccc(O)c1C2=O	0.00017 (≈ 0.000397 µM)	187	–	244	0.024 (≈ 0.056 µM)	T/C (Mus musculus [6]): 188%; IC50 (Homo sapiens [8]): 0.001 µg/mL (≈ 0.00233 µM)
CN(C)CCNc1ccc(N(C)CCN(C)C)c2c1C(=O)c1ccccc1C2=O	0.5 (≈ 1.27 µM)	–	127	–	–	T/C (Mus musculus [2]): 108%
CN(C)CCN(C)c1ccc(N(C)CCN(C)C)c2c1C(=O)c1ccccc1C2=O	4.6 (≈ 11.3 µM)	–	–	–	–	T/C (Mus musculus [9]): 103%; T/C (Mus musculus [10]): 100%; T/C (Mus musculus [11]): 95%
NCCCCNc1ccc(NCCNCCO)c2c1C(=O)c1c(O)ccc(O)c1C2=O	0.0007 (≈ 0.00163 µM)	–	–	–	–	T/C (Mus musculus [12]): 138%
O=C1c2ccccc2C(=O)c2c(NC3CC3)ccc(NC3CC3)c21	> 10	112	–	107	–	T/C (Mus musculus [6]): 100%
CN(C)CCNc1ccc(NCCN)c2c1C(=O)c1ccccc1C2=O	0.03 (≈ 0.0851 µM)	129	180	150	–	–
O=C1c2ccccc2C(=O)c2c(NCCNCCO)ccc(NCCNCCO)c21 [AMETANTRONE]	0.01 (≈ 0.0242 µM)	177	146	252	44.8 (≈ 109 µM)	IC50 (Homo sapiens [13]): 0.283 µg/mL (≈ 0.685 µM)
COc1cccc2c1C(=O)c1c(O)c3c(c(O)c1C2=O)C[C@@](O)(C(=O)CO)C[C@@H]3O[C@H]1C[C@H](N)[C@H](O)[C@H](C)O1 [DOXORUBICIN]	–	–	–	–	3.84 (≈ 7.07 µM)	IC50 (Homo sapiens [13]): 0.0247 µg/mL (≈ 0.0454 µM)
O=C1c2c(O)ccc(O)c2C(=O)c2c(NCCNCCO)ccc(NCCNCCO)c21 [MITOXANTRONE]	–	–	–	–	0.274 (≈ 0.616 µM)	IC50 (Homo sapiens [13]): 0.0055 µg/mL (≈ 0.0124 µM)
